According to ChEMBL document CHEMBL3046016, “Antifeedant and growth inhibitory effects of some neo-clerodane diterpenoids isolated from Clerodendron species (Verbenaceae) on Earias vitella and Spodoptera litura” (2003):

Columns and labels:
Format in all cases: functional
Earias vittella [1] = experiment: Insecticidal activity against male adult Earias vitella assessed as adult longevity time at 10 ug/cm3 administered through artificial diet containing Abelmoschus esculentus seed powder (reference value: 8.2 +/- 0.4 days)
Earias vittella [2] = experiment: Antifeedant activity against third-instar larval stage of Earias vitella assessed as decrease in diet consumption at 10 ug/cm3 administered through artificial diet containing Abelmoschus esculentus seed powder after 24 hr relative to acetone-treated control; set-up: scale not given: the % may be the effect or the level left
How it was run: (§1)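 Artificial diet was modified Klein medium with bhendi (Abelmoschus esculentus) seed powder in place of alfalfa. Compound in acetone was mixed into bhendi meal 12 h before diet preparation so the solvent evaporated. One 3 g diet cube was given to five freshly molted third-instar larvae in a muslin-covered container. After 24 h the cubes were weighed. %AF = 100 − (treated/control)×100.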

Earias vittella [3] = experiment: Insecticidal activity against pupal stage of Earias vitella assessed as pupal weight at 10 ug/cm3 administered through artificial diet containing Abelmoschus esculentus seed powder (reference value: 88.2 +/- 4.01 mg)
Spodoptera litura [4] = experiment: Insecticidal activity against pupal stage of Spodoptera litura in compound-treated castor leaves assessed as pupal mortality at 10 ug/cm2 relative to control
Spodoptera litura [5] = experiment: Insecticidal activity against male adult Spodoptera litura in compound-treated castor leaves assessed as adult longevity time at 5 ug/cm2 (reference value: 9.4 +/- 0.48 days)
Spodoptera litura [6] = experiment: Insecticidal activity against male adult Spodoptera litura in compound-treated castor leaves assessed as adult longevity time at 10 ug/cm2 (reference value: 9.4 +/- 0.48 days)
Earias vittella [7] = experiment: Insecticidal activity against female adult Earias vitella assessed as adult longevity time at 5 ug/cm3 administered through artificial diet containing Abelmoschus esculentus seed powder (reference value: 8.6 +/- 0.48 days)
Spodoptera litura [8] = experiment: Insecticidal activity against adult Spodoptera litura in compound-treated castor leaves assessed as adult emergence at 10 ug/cm2 relative to control
Earias vittella [9] = experiment: Insecticidal activity against third-instar larval stage of Earias vitella assessed as total larval duration time at 10 ug/cm3 administered through artificial diet containing Abelmoschus esculentus seed powder (reference value: 8.2 +/- 0.48 days)
Spodoptera litura [10] = experiment: Insecticidal activity against third-instar larval stage of Spodoptera litura in compound-treated castor leaves assessed as larval mortality at 5 ug/cm2 relative to control
Spodoptera litura [11] = experiment: Insecticidal activity against third-instar larval stage of Spodoptera litura in compound-treated castor leaves assessed as larval mortality at 10 ug/cm2 relative to control
Spodoptera litura [12] = experiment: Insecticidal activity against pupal stage of Spodoptera litura in compound-treated castor leaves assessed as pupal mortality at 5 ug/cm2 relative to control
Spodoptera litura [13] = experiment: Insecticidal activity against female adult Spodoptera litura in compound-treated castor leaves assessed as adult longevity time at 5 ug/cm2 (reference value: 10 +/- 0.63 days)
Earias vittella [14] = experiment: Insecticidal activity against female adult Earias vitella assessed as adult longevity time at 10 ug/cm3 administered through artificial diet containing Abelmoschus esculentus seed powder (reference value: 8.6 +/- 0.48 days)
Spodoptera litura [15] = experiment: Insecticidal activity against adult Spodoptera litura in compound-treated castor leaves assessed as adult emergence at 5 ug/cm2 relative to control
Spodoptera litura [16] = experiment: Insecticidal activity against pupal stage of Spodoptera litura in compound-treated castor leaves assessed as pupal weight at 5 ug/cm2 (reference value: 302.4 +/- 5.9 mg)
Spodoptera litura [17] = experiment: Insecticidal activity against female adult Spodoptera litura in compound-treated castor leaves assessed as adult longevity time at 10 ug/cm2 (reference value: 10 +/- 0.63 days)
Earias vittella [18] = experiment: Insecticidal activity against adult Earias vitella assessed as adult emergence at 10 ug/cm3 administered through artificial diet containing Abelmoschus esculentus seed powder (reference value: 88%)
Earias vittella [19] = experiment: Insecticidal activity against pupal stage of Earias vitella assessed as pupal mortality at 5 ug/cm3 administered through artificial diet containing Abelmoschus esculentus seed powder (reference value: 8%)
Earias vittella [20] = experiment: Antifeedant activity against third-instar larval stage of Earias vitella assessed as decrease in diet consumption at 5 ug/cm3 administered through artificial diet containing Abelmoschus esculentus seed powder after 24 hr relative to acetone-treated control; set-up: scale not given: the % may be the effect or the level left; how it was run: as §1
Spodoptera litura [21] = experiment: Antifeedant activity against third-instar larval stage of Spodoptera litura in compound-treated castor leaves assessed as decrease in diet consumption at 5 ug/cm2 after 24 hr by no-choice leaf disk assay relative to acetone-treated control; set-up: scale not given: the % may be the effect or the level left
How it was run: (§2)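 Larvae were reared on castor leaves at 25 ± 2 °C. In a no-choice test, compound in acetone was painted on the abaxial side of castor leaf disks and air-dried. Five freshly molted third-instar larvae, starved 4 h, were placed per Petri dish with wet cotton. There were five replicates. After 24 h, consumed leaf area was read on a leaf area meter. %AF = 100 − (treated/control)×100.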

Spodoptera litura [22] = experiment: Insecticidal activity against third-instar larval stage of Spodoptera litura in compound-treated castor leaves assessed as total larval duration time at 5 ug/cm2 (reference value: 12.4 +/- 0.48 days)
Spodoptera litura [23] = experiment: Insecticidal activity against adult Spodoptera litura in compound-treated castor leaves assessed as adult deformity at 10 ug/cm2 relative to control
Earias vittella [24] = experiment: Insecticidal activity against pupal stage of Earias vitella assessed as pupal duration time at 10 ug/cm3 administered through artificial diet containing Abelmoschus esculentus seed powder (reference value: 6.4 +/- 0.21 days)
Earias vittella [25] = experiment: Insecticidal activity against third-instar larval stage of Earias vitella assessed as total larval duration time at 5 ug/cm3 administered through artificial diet containing Abelmoschus esculentus seed powder (reference value: 8.2 +/- 0.48 days)
Spodoptera litura [26] = experiment: Insecticidal activity against pupal stage of Spodoptera litura in compound-treated castor leaves assessed as pupal duration time at 5 ug/cm2 (reference value: 9.2 +/- 0.74 days)
Earias vittella [27] = experiment: Insecticidal activity against adult Earias vitella assessed as adult deformity at 10 ug/cm3 administered through artificial diet containing Abelmoschus esculentus seed powder (reference value: 4%)
Spodoptera litura [28] = experiment: Insecticidal activity against pupal stage of Spodoptera litura in compound-treated castor leaves assessed as pupal weight at 10 ug/cm2 (reference value: 302.4 +/- 5.9 mg)
Earias vittella [29] = experiment: Insecticidal activity against third-instar larval stage of Earias vitella assessed as larval mortality at 5 ug/cm3 administered through artificial diet containing Abelmoschus esculentus seed powder (reference value: 4%)
Earias vittella [30] = experiment: Insecticidal activity against pupal stage of Earias vitella assessed as pupal mortality at 10 ug/cm3 administered through artificial diet containing Abelmoschus esculentus seed powder (reference value: 8%)
Earias vittella [31] = experiment: Insecticidal activity against adult Earias vitella assessed as adult deformity at 5 ug/cm3 administered through artificial diet containing Abelmoschus esculentus seed powder (reference value: 4%)
Earias vittella [32] = experiment: Insecticidal activity against male adult Earias vitella assessed as adult longevity time at 5 ug/cm3 administered through artificial diet containing Abelmoschus esculentus seed powder (reference value: 8.2 +/- 0.4 days)
Earias vittella [33] = experiment: Insecticidal activity against pupal stage of Earias vitella assessed as pupal duration time at 5 ug/cm3 administered through artificial diet containing Abelmoschus esculentus seed powder (reference value: 6.4 +/- 0.21 days)
Earias vittella [34] = experiment: Insecticidal activity against pupal stage of Earias vitella assessed as pupal weight at 5 ug/cm3 administered through artificial diet containing Abelmoschus esculentus seed powder (reference value: 88.2 +/- 4.01 mg)
Spodoptera litura [35] = experiment: Insecticidal activity against pupal stage of Spodoptera litura in compound-treated castor leaves assessed as pupal duration time at 10 ug/cm2 (reference value: 9.2 +/- 0.74 days)
Spodoptera litura [36] = experiment: Insecticidal activity against third-instar larval stage of Spodoptera litura in compound-treated castor leaves assessed as total larval duration time at 10 ug/cm2 (reference value: 12.4 +/- 0.48 days)
Earias vittella [37] = experiment: Insecticidal activity against adult Earias vitella assessed as adult emergence at 5 ug/cm3 administered through artificial diet containing Abelmoschus esculentus seed powder (reference value: 88%)
Earias vittella [38] = experiment: Insecticidal activity against third-instar larval stage of Earias vitella assessed as larval mortality at 10 ug/cm3 administered through artificial diet containing Abelmoschus esculentus seed powder (reference value: 4%)
Spodoptera litura [39] = experiment: Insecticidal activity against adult Spodoptera litura in compound-treated castor leaves assessed as adult deformity at 5 ug/cm2 relative to control
Spodoptera litura [40] = experiment: Antifeedant activity against third-instar larval stage of Spodoptera litura in compound-treated castor leaves assessed as decrease in diet consumption at 10 ug/cm2 after 24 hr by no-choice leaf disk assay relative to acetone-treated control; set-up: scale not given: the % may be the effect or the level left; how it was run: as §2

CC(=O)OC[C@@]12[C@@H](OC(C)=O)C[C@@H](C)[C@](C)([C@@H]3C[C@H]4CC(O)O[C@H]4O3)[C@H]1CC[C@H](OC(C)=O)[C@]21CO1 (stereo not given in full) [15-HYDROXYEPICARYOPTIN]
Time (Earias vittella [1]): 6.2 days
Activity (Earias vittella [2]): 71.84%
Activity (Earias vittella [3]): 57.2 mg
mortality at 10 µg/cm2 (Spodoptera litura [4]): 27.6%
Time (Spodoptera litura [5]): 8 days
Time (Spodoptera litura [6]): 7.5 days
Time (Earias vittella [7]): 6.8 days
Activity (Spodoptera litura [8]): 62.4%
Time (Earias vittella [9]): 10.2 days
mortality at 5 µg/cm2 (Spodoptera litura [10]): 20%
mortality at 10 µg/cm2 (Spodoptera litura [11]): 32%
mortality at 5 µg/cm2 (Spodoptera litura [12]): 22.5%
Time (Spodoptera litura [13]): 7.4 days
Time (Earias vittella [14]): 6.6 days
Activity (Spodoptera litura [15]): 70.4%
Activity (Spodoptera litura [16]): 272.2 mg
Time (Spodoptera litura [17]): 7 days
Activity (Earias vittella [18]): 62%
mortality (Earias vittella [19]): 28%
Activity (Earias vittella [20]): 62.15%
Activity (Spodoptera litura [21]): 74%
Time (Spodoptera litura [22]): 13.5 days
Activity (Spodoptera litura [23]): 9.6%
Time (Earias vittella [24]): 9.6 days
Time (Earias vittella [25]): 9.8 days
Time (Spodoptera litura [26]): 10.8 days
Activity (Earias vittella [27]): 4%
Activity (Spodoptera litura [28]): 258.8 mg
mortality (Earias vittella [29]): 8%
mortality (Earias vittella [30]): 34%
Activity (Earias vittella [31]): 4%
Time (Earias vittella [32]): 6.6 days
Time (Earias vittella [33]): 9 days
Activity (Earias vittella [34]): 58 mg
Time (Spodoptera litura [35]): 11.6 days
Time (Spodoptera litura [36]): 14.2 days
Activity (Earias vittella [37]): 68%
mortality (Earias vittella [38]): 8%
Activity (Spodoptera litura [39]): 7.2%
Activity (Spodoptera litura [40]): 78%

CC[C@@](C)(OC(C)=O)C(=O)O[C@H]1[C@H](OC(C)=O)C[C@@H]2[C@@](C)([C@@H]3C[C@H]4C=CO[C@H]4O3)[C@H](C)C[C@H](OC(C)=O)[C@@]2(COC(C)=O)[C@@]12CO2 [CLERODENDRIN B ACETATE]
Time (Earias vittella [1]): 6.4 days
Activity (Earias vittella [2]): 69%
Activity (Earias vittella [3]): 64.2 mg
mortality at 10 µg/cm2 (Spodoptera litura [4]): 27%
Time (Spodoptera litura [5]): 9 days
Time (Spodoptera litura [6]): 8.5 days
Time (Earias vittella [7]): 7.4 days
Activity (Spodoptera litura [8]): 64%
Time (Earias vittella [9]): 9.7 days
mortality at 5 µg/cm2 (Spodoptera litura [10]): 20%
mortality at 10 µg/cm2 (Spodoptera litura [11]): 24%
mortality at 5 µg/cm2 (Spodoptera litura [12]): 22.7%
Time (Spodoptera litura [13]): 8.2 days
Time (Earias vittella [14]): 7.2 days
Activity (Spodoptera litura [15]): 72%
Activity (Spodoptera litura [16]): 284.4 mg
Time (Spodoptera litura [17]): 8 days
Activity (Earias vittella [18]): 64%
mortality (Earias vittella [19]): 24%
Activity (Earias vittella [20]): 51%
Activity (Spodoptera litura [21]): 65.8%
Time (Spodoptera litura [22]): 12.6 days
Activity (Spodoptera litura [23]): 8.8%
Time (Earias vittella [24]): 8.8 days
Time (Earias vittella [25]): 9.2 days
Time (Spodoptera litura [26]): 10.2 days
Activity (Earias vittella [27]): 4%
Activity (Spodoptera litura [28]): 273.2 mg
mortality (Earias vittella [29]): 4%
mortality (Earias vittella [30]): 32%
Activity (Earias vittella [31]): 4%
Time (Earias vittella [32]): 6.8 days
Time (Earias vittella [33]): 7 days
Activity (Earias vittella [34]): 71.2 mg
Time (Spodoptera litura [35]): 11 days
Time (Spodoptera litura [36]): 13.1 days
Activity (Earias vittella [37]): 72.5%
mortality (Earias vittella [38]): 4%
Activity (Spodoptera litura [39]): 4.8%
Activity (Spodoptera litura [40]): 75%

CC[C@@](C)(OC(C)=O)C(=O)O[C@H]1[C@H](O)C[C@@H]2[C@@](C)([C@@H]3C[C@H]4C=CO[C@H]4O3)[C@H](C)C[C@H](OC(C)=O)[C@@]2(COC(C)=O)[C@@]12CO2 [CLERODENDRIN B]
Time (Earias vittella [1]): 4.6 days
Activity (Earias vittella [2]): 82.14%
Activity (Earias vittella [3]): 50.4 mg
mortality at 10 µg/cm2 (Spodoptera litura [4]): 37%
Time (Spodoptera litura [5]): 6.8 days
Time (Spodoptera litura [6]): 6.2 days
Time (Earias vittella [7]): 5.8 days
Activity (Spodoptera litura [8]): 46.4%
Time (Earias vittella [9]): 11.2 days
mortality at 5 µg/cm2 (Spodoptera litura [10]): 32%
mortality at 10 µg/cm2 (Spodoptera litura [11]): 44%
mortality at 5 µg/cm2 (Spodoptera litura [12]): 29.4%
Time (Spodoptera litura [13]): 6.4 days
Time (Earias vittella [14]): 4.8 days
Activity (Spodoptera litura [15]): 59.2%
Activity (Spodoptera litura [16]): 240 mg
Time (Spodoptera litura [17]): 5.2 days
Activity (Earias vittella [18]): 44%
mortality (Earias vittella [19]): 40%
Activity (Earias vittella [20]): 74.85%
Activity (Spodoptera litura [21]): 76.5%
Time (Spodoptera litura [22]): 14.5 days
Activity (Spodoptera litura [23]): 16.8%
Time (Earias vittella [24]): 12.2 days
Time (Earias vittella [25]): 10.6 days
Time (Spodoptera litura [26]): 12 days
Activity (Earias vittella [27]): 16%
Activity (Spodoptera litura [28]): 220.2 mg
mortality (Earias vittella [29]): 15%
mortality (Earias vittella [30]): 42.5%
Activity (Earias vittella [31]): 8%
Time (Earias vittella [32]): 5.4 days
Time (Earias vittella [33]): 10 days
Activity (Earias vittella [34]): 55 mg
Time (Spodoptera litura [35]): 13 days
Time (Spodoptera litura [36]): 15.8 days
Activity (Earias vittella [37]): 52.5%
mortality (Earias vittella [38]): 20%
Activity (Spodoptera litura [39]): 12%
Activity (Spodoptera litura [40]): 84.9%
